The text below walks through data of ChEMBL document CHEMBL1921736, “Evaluation of new chalcone derivatives as polyphenol oxidase inhibitors” (Bioorg Med Chem Lett, 2011).

The source made the active and inactive calls. The calls are words filed in the database; no cut-off is given here.

Assay [1] deals with Musa acuminata. The experiment in a line: Inhibition of diphenolase activity of banana tyrosinase using catechol as substrate at 50 uM by spectrophotometry. The procedure, abridged:
(§1)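 Tyrosinase (PPO) extracted from banana, then purified on a Sepharose 4B-L-tyrosine-p-aminobenzoic acid affinity column; all purification steps at 25 °C. Activity measured with catechol as substrate by following the absorbance increase at 420 nm. Residual activity was followed over a range of inhibitor concentrations, and progress curves were compared with uninhibited enzyme activity.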

For assay [2], the system named is Musa acuminata. The experiment in a line: Activation of diphenolase activity of banana tyrosinase using catechol as substrate at 50 uM by spectrophotometry. The method in brief:
as §1

The nature of assay [3]: Competitive inhibition of diphenolase activity of banana tyrosinase using catechol as substrate by Lineweaver-Burk double reciprocal plot analysis. Further details: species or system Musa acuminata. The method in brief:
as §1

Assay [4] is described as follows: Inhibition of diphenolase activity of banana tyrosinase using catechol as substrate by spectrophotometry. Further details: species or system Musa acuminata. The method in brief: as §1

On to `O=C(/C=C/c1ccc(Cl)cc1)c1ccc(NC(=S)Nc2ccccc2)cc1`, for which the inhibition entry in the assay with Musa acuminata [1] is “inactive”. For the same compound, the result in the assay on Musa acuminata [2] was Active.

With `Cc1ccc(NC(=O)Nc2ccc(C(=O)/C=C/c3ccc(Br)cc3)cc2)cc1`, in the assay on Musa acuminata [1], the inhibition result was “inactive”. Further, the outcome in the assay with Musa acuminata [2] was Active.

On to `COc1ccc(/C=C/C(=O)c2ccc(NC(=O)Nc3ccc(C)cc3)cc2)cc1`, for which, in the assay on Musa acuminata [1], the inhibition entry is “inactive”. The outcome in the assay on Musa acuminata [2] was Active.

As for `O=C(Nc1ccccc1)Nc1ccc(C(=O)/C=C/c2ccc(Cl)cc2)cc1`, the inhibition result with Musa acuminata [1] is “inactive”. Also, the result in the assay with Musa acuminata [2] was Active.

Take `COc1ccc(/C=C/C(=O)c2ccc(NC(=O)Nc3ccccc3)cc2)cc1`: the inhibition result in the assay on Musa acuminata [1] was “inactive”. Moreover, in the assay on Musa acuminata [2], the outcome was Active.

For orientation: Ki means the dissociation constant of the complex between target and ligand, obtained from inhibition or displacement. Lower therefore signals a stronger hold on the target. One may read the IC50 as the midpoint of a concentration-inhibition curve. The low end stands for inhibition by little substance, the high end for a need for much substance. For the compound `O=C(Nc1ccccc1)Nc1ccc(/C=C/C(=O)c2ccccc2)cc1`, in assay [3], the Ki turned out to be 37 nM. Half-maximal inhibition in assay [4] (IC50) required 172 nM.

Compound `COc1ccc(C(=O)/C=C/c2ccc(NC(=O)Nc3ccc(C)cc3)cc2)cc1` had a Ki in assay [3] of 22 nM. In assay [4], inhibition was half-maximal at 289 nM (IC50).

`Cc1ccc(NC(=S)Nc2ccc(C(=O)/C=C/c3ccc(Cl)cc3)cc2)cc1`: the inhibition entry in the assay with Musa acuminata [1] is “inactive”. The outcome with Musa acuminata [2] was Active.

In assay [3], `Cc1ccc(NC(=O)Nc2ccc(/C=C/C(=O)c3ccc(Cl)cc3)cc2)cc1` displayed a Ki of 129 nM. In assay [4], this compound came in with an IC50 of 238 nM.

Turning to `O=C(Nc1ccccc1)Nc1ccc(C(=O)/C=C/c2ccc(Br)cc2)cc1`, the inhibition entry in the assay on Musa acuminata [1] was “inactive”. The result in the assay on Musa acuminata [2] was Active.

`Cc1ccc(NC(=O)Nc2ccc(C(=O)/C=C/c3ccc(Cl)cc3)cc2)cc1`: the inhibition entry in the assay on Musa acuminata [1] was “inactive”. In addition, the outcome in the assay on Musa acuminata [2] was Active.

In turn, `COc1cccc(NC(=O)Nc2ccc(/C=C/C(=O)c3ccccc3)cc2)c1` gave a Ki in assay [3] of 240 nM. This compound also had an IC50 in assay [4] of 244 nM.

For `COc1ccc(/C=C/C(=O)c2ccc(NC(=S)Nc3ccccc3)cc2)cc1`, in the assay on Musa acuminata [1], the inhibition entry was “inactive”. Also, the result in the assay on Musa acuminata [2] was Active.

With `Cc1ccc(/C=C/C(=O)c2ccc(NC(=O)Nc3ccccc3)cc2)cc1`, the inhibition entry in the assay on Musa acuminata [1] was “inactive”. Besides, the result in the assay with Musa acuminata [2] was Active.

In assay [3], `Cc1ccc(NC(=O)Nc2ccc(/C=C/C(=O)c3ccc(C)cc3)cc2)cc1` displayed a Ki of 67 nM. Besides, the IC50 in assay [4] turned out to be 134 nM.

For the compound `O=C(Nc1ccc(F)cc1)Nc1ccc(/C=C/C(=O)c2ccc(Cl)cc2)cc1`, the affinity in assay [3] corresponds to a Ki of 117 nM. The compound also gave an IC50 in assay [4] of 133 nM.

Regarding `Cc1ccc(C(=O)/C=C/c2ccc(NC(=O)Nc3ccc(F)cc3)cc2)cc1`, affinity in assay [3] was put at a Ki of 59 nM. In assay [4], this compound yielded an IC50 of 217 nM.

Turning to `COc1ccc(/C=C/C(=O)c2ccc(NC(=S)Nc3ccc(C)cc3)cc2)cc1`, the inhibition entry with Musa acuminata [1] is “inactive”. The outcome with Musa acuminata [2] was Active.

`O=C(Nc1ccc(F)cc1)Nc1ccc(/C=C/C(=O)c2ccccc2)cc1`: the Ki in assay [3] was determined as 125 nM. The same compound yielded an IC50 in assay [4] of 177 nM.

Regarding `Cc1ccc(/C=C/C(=O)c2ccc(NC(=O)Nc3ccc(C)cc3)cc2)cc1`, the inhibition entry in the assay with Musa acuminata [1] was “inactive”. Also, the result with Musa acuminata [2] was Active.

As to `COc1cccc(NC(=O)Nc2ccc(/C=C/C(=O)c3ccc(Cl)cc3)cc2)c1`, the Ki in assay [3] amounted to 59 nM. Also, half-maximal inhibition in assay [4] (IC50) was put at 152 nM.

`Cc1ccc(NC(=O)Nc2ccc(/C=C/C(=O)c3ccccc3)cc2)cc1`: the Ki in assay [3] was 57 nM. In assay [4], this compound registered an IC50 of 241 nM.
